Measurements as given in ChEMBL document CHEMBL1125102, “Synthesis and biological evaluation of 2-styrylquinazolin-4(3H)-ones, a new class of antimitotic anticancer agents which inhibit tubulin polymerization” (J Med Chem, 1990).
Converted amounts (≈) assume the structure as drawn. “And” between values parts separate entries of the source, which are not always exact repeats. Equal entries are not always repeated.

Experiments:
Tubulin = test: Inhibition of tubulin polymerization; format: functional
How it was run: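 Glutamate-driven assembly: purified tubulin 1.0 mg/mL (10 μM) in 1.0 M monosodium glutamate pH 6.6, 1.0 mM MgCl2, 4% (v/v) DMSO, preincubated with drug 15 min at 37 °C, chilled, GTP added, then warmed 0→37 °C in cuvettes with turbidity read-out. IC50 = drug level halving extent of polymerization, obtained graphically in triplicate experiments.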

L1210 [1] = test: In vitro inhibition of L1210 murine leukemia cells by using MTT assay in cell culture; format: functional, cell-based; conditions: Mus musculus
How it was run: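 L1210 murine leukemia cells in culture; cytotoxicity measured by MTT assay, reported as IC50 in μg/mL.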

L1210 [2] = test: In vivo inhibition of L1210 murine leukemia cells in mice (ip) at a dose of 200 mg/kg; format: functional, Mus musculus
How it was run: (§1)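 L1210 murine leukemia in mice: tumor cells inoculated ip, drug injected ip one day later; efficacy expressed as % T/C at the stated dose.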

L1210 [3] = test: In vivo inhibition of L1210 murine leukemia cells in mice (ip) at a dose of 50 mg/kg; format: functional, Mus musculus; how it was run: as §1
L1210 [4] = test: In vivo inhibition of L1210 murine leukemia cells in mice (ip) at a dose of 100 mg/kg; format: functional, Mus musculus; how it was run: as §1
[5] = Antitumor activity against murine melanoma B16 cells was determined after (ip) administration of a dose of 300 mg/kg, ip; format: functional, Mus musculus; conditions: route intraperitoneal
L1210 [6] = test: (§2) Antitumor activity against […] was determined after (ip) administration of a dose of 60 mg/kg; format: functional, Mus musculus
P388 [7] = test: as §2; format: functional, Mus musculus
[8] = Antitumor activity against murine melanoma B16 cells was determined after (ip) administration of a dose of 400 mg/kg, ip; format: functional, Mus musculus; conditions: route intraperitoneal
[9] = Antitumor activity against murine sarcoma M531 cells was determined after (ip) administration of a dose of 120 mg/kg, ip; format: functional, Mus musculus; conditions: route intraperitoneal
L1210 [10] = test: (§3) Antitumor activity against murine leukemia P388 cells was determined after (ip) administration of a dose of 120 mg/kg; format: functional, Mus musculus
P388 [11] = test: as §3; format: functional, Mus musculus
[12] = Antitumor activity against murine sarcoma M531 cells was determined after (ip) administration of a dose of 240 mg/kg, ip; format: functional, Mus musculus; conditions: route intraperitoneal
[13] = Antitumor activity against human melanoma xenograft LOX (SC) cells was determined after (ip) administration of a dose of 120 mg/kg; format: functional
[14] = Antitumor activity against murine melanoma B16 cells was determined after (ip) administration of a dose of 200 mg/kg, ip; format: functional, Mus musculus; conditions: route intraperitoneal
[15] = Antitumor activity against human melanoma xenograft LOX (SC) cells was determined after (ip) administration of a dose of 240 mg/kg; format: functional
[16] = Antitumor activity against murine melanoma B16 cells was determined after (ip) administration of a dose of 100 mg/kg, ip; format: functional, Mus musculus; conditions: route intraperitoneal
[17] = Antitumor activity against human melanoma xenograft LOX (SC) cells was determined after (ip) administration of a dose of 60 mg/kg; format: functional
MX1 [18] = test: Antitumor activity against human mammary tumor xenograft MX-1(SRC) cells was determined after (ip) administration of a dose of 120 mg/kg; format: functional
MX1 [19] = test: Antitumor activity against human mammary tumor xenograft MX-1(SRC) cells was determined after (ip) administration of a dose of 60 mg/kg; format: functional
[20] = Antitumor activity against murine melanoma B16 cells was determined after (ip) administration of a dose of 50 mg/kg, ip; format: functional, Mus musculus; conditions: route intraperitoneal
MX1 [21] = test: Antitumor activity against human mammary tumor xenograft MX-1(SRC) cells was determined after (ip) administration of a dose of 240 mg/kg; format: functional
L1210 [22] = test: In vivo inhibition of L1210 murine leukemia cells in mice (ip) at a dose of 25 mg/kg; format: functional, Mus musculus; how it was run: as §1
L1210 [23] = test: In vivo inhibition of L1210 murine leukemia cells in mice (ip) at a dose of 240 mg/kg; format: functional, Mus musculus; how it was run: as §1
L1210 [24] = test: In vivo inhibition of L1210 murine leukemia cells in mice (ip) at a dose of 12 mg/kg; format: functional, Mus musculus; how it was run: as §1
L1210 [25] = test: […]; format: functional, Mus musculus; conditions: dose 150 mg/kg
How it was run: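 Murine L1210 leukemia cells were inoculated intraperitoneally into mice. Drug was injected intraperitoneally one day after tumor inoculation. Therapeutic efficacy was read out as % T/C at the stated dose in mg/kg.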

Compound	IC50 (Tubulin) [µM]	IC50 (L1210 [1]) [µg/mL]	T/C (L1210 [2]) [%]	other results
Oc1nc(/C=C/c2ccccc2)nc2cc(N3CCCCC3)c(F)cc12	> 40	0.2 (≈ 0.572 µM)	85	
Sc1nc(/C=C/c2ccccc2)nc2ccc(Cl)cc12	> 40	> 1		T/C (L1210 [3]): 94%
Oc1nc(/C=C/c2ccccc2)nc2sccc12	> 40	> 1	92	
CN1CCN(c2cc3nc(/C=C/c4ccccc4)nc(O)c3cc2F)CC1	> 40	0.2 (≈ 0.549 µM)		T/C (L1210 [3]): 100%
Nc1ccc2nc(/C=C/c3ccccc3)nc(O)c2c1	> 40	0.6 (≈ 2.28 µM)		
O=c1oc(/C=C/c2ccccc2)nc2c(O)nc(O)nc12	> 40	> 1		T/C (L1210 [3]): 94%
Cc1cccc2nc(/C=C/c3ccccc3)nc(O)c12	> 40	0.03 (≈ 0.114 µM)	100	
Oc1nc(/C=C/c2ccccc2)nc2ccc(Cl)cc12	2.5	0.001 (≈ 0.00354 µM)		T/C (L1210 [3]): 146%
Oc1nc(/C=C/c2ccccc2)nc2ccc(I)cc12	1.4	0.3 (≈ 0.802 µM)	117	
Oc1nc(/C=C/c2ccccc2)nc2c(Cl)cccc12	> 40	> 1		
Oc1ccc2nc(/C=C/c3ccccc3)nc(O)c2c1	> 40	0.006 (≈ 0.0227 µM)		T/C (L1210 [4]): 99%
COc1ccc2nc(/C=C/c3ccccc3)[nH]c(=O)c2c1	2	0.001 (≈ 0.00359 µM)		T/C [5]: 158%; T/C (L1210 [6]): 158%; T/C (P388 [7]): 135%; T/C [8]: 190%; T/C [9]: 136%; T/C (L1210 [10]): 225%; T/C (P388 [11]): 174%; T/C [12]: 154%; T/C (L1210 [3]): 173%; T/C [13]: 142%; T/C [14]: 197% and 141%; T/C [15]: 153%; T/C [16]: 145%; T/C [17]: 142%; T/C (MX1 [18]): 16%; T/C (MX1 [19]): 21%; T/C [20]: 129%; T/C (MX1 [21]): -81%
COc1ccc2c(O)nc(/C=C/c3ccccc3)nc2c1	5.7	0.001 (≈ 0.00359 µM)	100	
Cc1ccc2nc(/C=C/c3ccccc3)nc(O)c2c1	2	0.02 (≈ 0.0762 µM)		T/C (L1210 [22]): 107%
Oc1nc(CC(c2ccccc2)N2CCOCC2)nc2ccc(Cl)cc12 (configuration not stated)	> 40		125	
Cc1nc(/C=C/c2ccccc2)nc(O)c1C	> 40	> 1		T/C (L1210 [3]): 89%
Oc1nc(Cc2ccccc2)nc2ccc(Cl)cc12	> 40	> 1		
Nn1c(/C=C/c2ccccc2)nc2ccc(Cl)cc2c1=O	> 40	> 1		T/C (L1210 [3]): 90%
Oc1nc(/C=C/c2ccccn2)nc2ccc(Cl)cc12	> 40	0.61 (≈ 2.15 µM)	91	
Oc1nc(/C=C/c2ccccc2)nc2cc(Cl)c(F)cc12	> 40	0.007 (≈ 0.0233 µM)		T/C (L1210 [4]): 111%
Oc1nc(/C=C/c2ccccc2)nc2ccc(F)cc12	5.4	0.05 (≈ 0.188 µM)		T/C (L1210 [4]): 129%

Compound	IC50 (Tubulin) [µM]	IC50 (L1210 [1]) [µg/mL]	T/C (L1210 [2]) [%]	other results
Oc1nc(/C=C/c2ccccc2)nc2ccc3ncccc3c12	> 40	0.4 (≈ 1.34 µM)		T/C (L1210 [3]): 95%
O=c1[nH]c(/C=C/c2ccccc2)nc2ccccc12	11	0.02 (≈ 0.0806 µM)		T/C (L1210 [23]): 133%
O=c1[nH]c(=O)c2nc(/C=C/c3ccccc3)nc(O)c2[nH]1	> 40	> 1		T/C (L1210 [3]): 93%
CCOc1ccc2nc(/C=C/c3ccccc3)nc(O)c2c1	> 40	0.4 (≈ 1.37 µM)		
Oc1nc(CCc2ccccc2)nc2ccc(Cl)cc12	7.3	0.01 (≈ 0.0351 µM)	113	
CC(=O)Oc1ccc2nc(/C=C/c3ccccc3)nc(O)c2c1	4	0.3 (≈ 0.979 µM)	78	
CCN(CC)CCCC(C)Nc1nc(/C=C/c2ccccc2)nc2ccc(Cl)cc12 (configuration not stated)	> 40			T/C (L1210 [24]): 105%
O=S1(=O)N=C(/C=C/c2ccccc2)Nc2ccccc21	> 40	> 1	91	
COc1cc2nc(/C=C/c3ccccc3)nc(O)c2cc1OC	3.3	0.03 (≈ 0.0973 µM)	96	
C/C=C/c1nc(O)c2ccccc2n1	> 40	> 1		
C/C=C/c1nc(O)c2cc(Cl)ccc2n1	> 40	> 1	95	
Oc1nc(/C=C/c2ccccc2)nc2cc(Cl)ccc12	17	> 1		
Oc1nc(/C=C/c2ccccc2)nc2cccc(Cl)c12	> 40	> 1		T/C (L1210 [4]): 100%
Cn1c(/C=C/c2ccccc2)nc(=O)c2cc(Cl)ccc21	> 40	0.04 (≈ 0.135 µM)		T/C (L1210 [3]): 96%
O=c1c2cc(Cl)ccc2nc2n1NC(c1ccccc1)C2 (configuration not stated)	> 40	> 1		
Oc1nc(C#Cc2ccccc2)nc2ccc(Cl)cc12	> 40	0.002 (≈ 0.00712 µM)	125	
Nc1ccccc1C(=O)Oc1ccc2nc(/C=C/c3ccccc3)nc(O)c2c1	> 40	> 1		T/C (L1210 [25]): 99%
COc1ccc2nc(CC(c3ccccc3)N3CCCCC3)nc(O)c2c1 (configuration not stated)	14	0.001 (≈ 0.00275 µM)		T/C (L1210 [4]): 107%
CN1CCN(C(Cc2nc(O)c3cc(Cl)ccc3n2)c2ccccc2)CC1 (configuration not stated)	5.3			T/C (L1210 [4]): 100%
Cc1nc(O)c2cc(Cl)ccc2n1	> 40	> 1		
Oc1nc(/C=C/c2ccccc2)nc2ccc(Br)cc12	2	0.01 (≈ 0.0306 µM)		T/C (L1210 [22]): 133%
